In the test the test system is HL-60. The experiment in a line: Ability to inhibit human leukemic HL-60 cell growth in culture. In kind it is functional, cell-based. The method in brief: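 HL-60 cells seeded at 1.5 × 10^5/mL in RPMI 1640 and exposed to compound at 0.0025–0.05 mg/mL (in 0.1% DMSO). Incubation was 72 h at 37 °C under humidified 5% CO2. Viable cells were counted by trypan blue exclusion on a hemocytometer. IC50 was the median-effect concentration, taken from a median-effect plot of fractional inhibition over three to five dose-effect levels.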

Here are results for 14 molecules from ChEMBL document CHEMBL1125488, “Synthesis of the acridone alkaloids glyfoline and congeners. Structure-activity relationship studies of cytotoxic acridones” (J Med Chem, 1992).

By IC50 is commonly meant the point on the concentration scale where inhibition reaches its midpoint. A low value points to greater potency.

Where “and” joins values, the source holds several entries; their conditions need not be identical. Equal entries are not always repeated.

`COc1c(OC)c(OC)c2c(c1O)c(=O)c1ccc([N+](=O)[O-])cc1n2C` returned an IC50 (Homo sapiens, HL-60) above 100 µM.

`COc1c(OC)c(OC)c2c(c1O)c(=O)c1ccc(N)cc1n2C`: the half-inhibitory concentration (IC50) (Homo sapiens, HL-60) came out at 11.6 µM. Under “Homo sapiens, HL-60”, `CCN(CC)CCn1c2c(OC)c(O)ccc2c(=O)c2c(O)c(OC)c(OC)c(OC)c21` had an IC50 of 62.2 µM.

As to `COc1c(OC)c(OC)c2c(c1O)c(=O)c1cc(N)ccc1n2C`, the IC50 (Homo sapiens, HL-60) came out at 44.4 µM. Consider `COc1c(OC)c(O)c2c(O)c3ccc(O)c(OC)c3nc2c1OC`, for which the IC50 (Homo sapiens, HL-60) is above 100 µM.

As for `COc1ccc2c(=O)c3c(OC)c(OC)c(OC)c(OC)c3n(C)c2c1OC`, under “Homo sapiens, HL-60”, the IC50 is 23.3 µM. For `COc1cc2c(c3c1c(=O)c1ccccc1n3C)C=CC(C)(C)O2` [ACRONINE], it took 26.2 µM to reach half-maximal inhibition (Homo sapiens, HL-60) (IC50).

Where the note is “Homo sapiens, HL-60”, `COc1c(OC)c(OC)c2c(c1O)c(=O)c1cc([N+](=O)[O-])ccc1n2C` yielded a concentration for half-maximal inhibition (IC50) above 100 µM. With `COc1c(OC)c(OC)c2c(c1O)c(=O)c1ccc(N(C)C)cc1n2C`, the IC50 (Homo sapiens, HL-60) was 9.4 µM.

`CNc1ccc2c(=O)c3c(O)c(OC)c(OC)c(OC)c3n(C)c2c1` registered an IC50 (Homo sapiens, HL-60) of 10.6 µM. Still for that read-out and setting: the value for `COc1c(OC)c(OC)c2c(c1O)c(=O)c1ccc(O)c(OC)c1n2C` [GLYFOLINE] was 2.2 µM; that for `COc1c(OC)c(OC)c2c(c1O)c(=O)c1cccc(OC)c1n2C` was 12.8 µM. Take `COc1c(OC)c(OC)c2c(c1OC)c(=O)c1ccc(O)c(OC)c1n2C`: the IC50 (hl-60) is 91.9 µM and 23.7 µM. Where the note is “Homo sapiens, HL-60”, `COc1ccc2c(=O)c3c(O)c(OC)c(OC)c(OC)c3n(C)c2c1OC` registered an IC50 of 3.4 µM.
